Results of several laboratories.
Lines come from different studies, so protocols differ.
Target: Glucocorticoid receptor (NR3C1, Homo sapiens, UniProt P04150)
One construct used (P04150 1-777): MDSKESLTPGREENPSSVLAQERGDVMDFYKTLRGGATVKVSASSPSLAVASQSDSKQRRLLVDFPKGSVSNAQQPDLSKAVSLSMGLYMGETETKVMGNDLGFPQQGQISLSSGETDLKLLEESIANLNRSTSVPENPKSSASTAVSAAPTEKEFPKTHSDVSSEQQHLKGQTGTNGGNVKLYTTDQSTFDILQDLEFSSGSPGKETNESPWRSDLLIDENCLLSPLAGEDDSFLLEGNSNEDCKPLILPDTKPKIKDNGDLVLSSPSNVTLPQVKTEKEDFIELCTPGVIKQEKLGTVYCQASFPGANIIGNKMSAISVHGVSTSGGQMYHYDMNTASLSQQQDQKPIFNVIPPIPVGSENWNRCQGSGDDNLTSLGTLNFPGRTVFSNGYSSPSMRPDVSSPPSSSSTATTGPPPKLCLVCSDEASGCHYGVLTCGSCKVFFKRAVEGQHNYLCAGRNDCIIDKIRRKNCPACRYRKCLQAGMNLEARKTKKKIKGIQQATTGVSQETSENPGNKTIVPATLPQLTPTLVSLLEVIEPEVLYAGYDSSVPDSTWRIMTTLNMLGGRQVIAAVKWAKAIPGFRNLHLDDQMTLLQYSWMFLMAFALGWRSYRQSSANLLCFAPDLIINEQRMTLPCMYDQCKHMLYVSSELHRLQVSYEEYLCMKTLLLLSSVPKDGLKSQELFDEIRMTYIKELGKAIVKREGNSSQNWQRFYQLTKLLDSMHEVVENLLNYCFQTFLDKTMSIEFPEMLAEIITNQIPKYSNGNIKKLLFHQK

SMILES | observed | method | tested at | measurement | value
CC(C)N1CCC[C@H]1CNC(=O)c1cn(C2CCCC2)c(=O)c2c1c1ccccc1n2C | ligand displacement | radioligand | 10 µM | inhibition | 1%
c1ccc(C(NCCNC(c2ccccc2)c2ccccc2)c2ccccc2)cc1 | cell-free assay | – | 10 µM | inhibition | 6%
Nc1ncc(-c2nc(N3CCOCC3)nc(N3CCOCC3)n2)c(C(F)F)n1 | cell-free assay | radioligand | 10 µM | remaining signal | 105%
C[C@H](C(=O)N[C@H]1COc2ccccc2[C@@H]1S(C)(=O)=O)c1ccc(F)cc1 | cell-free assay | – | 10 µM | inhibition | 14%
CN(CCN1CCC(OC(=O)Nc2ccccc2-c2ccccc2)CC1)C(=O)c1ccc(CN2CCC(C(N)=O)CC2)cc1 | ligand displacement | radioligand | 1 µM | inhibition | -8%
COCc1c(-c2cc3cc(C)cc(OC)c3s2)c2c(N)ncnn2c1CN1CCNC(=O)C1 | ligand displacement | radioligand | 10 µM | inhibition | -1%
Clc1ccc2c(C3CCN(CCc4c[nH]c5ccccc45)CC3)c[nH]c2c1 | ligand displacement | radioligand | 10 µM | inhibition | 7%
O=C(Nc1cccnn1)N1CCN([C@@H]2CCOc3cc(C(F)(F)F)ccc32)CC1 | cell-free assay | – | 20 µM | inhibition | 4%
